Data: PubChem BioAssay
Records with an inconclusive call do not appear.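 How the source made its calls, unless noted: active means viability at or below 27.92% in each of two runs, the all-compound median minus 4 SD; inconclusive means no clear call, values can overlap the other calls; inactive means the rest.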

Key:
[1] = S. cerevisiae growth inhibition in permissive medium (OD615), pilot counter-assay for S. cerevisiae lifespan shortening project, permissive growth control (AID 705;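 active means growth inhibition above 25% in both replicates, a cutoff set 3 SD above the mean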); conditions: OD615, 24 h, at 10 µM, stronger effect = higher value
How it was run: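 System: engineered DeaD yeast; Medium: permissive raffinose/galactose medium; Compound dosing: 10 µM single dose, 0.25% DMSO; Incubation: 4 h cell pre-growth, 24 h exposure at 30 °C; Technique: OD at 615 nm; Evaluation: growth inhibition from lowered OD615 after 24 h.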

[2] = S. cerevisiae growth inhibition in restrictive medium, OD615, pilot screen, restrictive growth control, yeast lifespan reduction project (AID 706;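 active means growth inhibition above a set limit, 3 SD over mean compound inhibition, in both replicates, cut at about 43% in these data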;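 further: modified DeaD lifespan yeast strain shifted to restrictive glucose medium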); conditions: OD615, 48 h, at 10 µM, stronger effect = higher value
How it was run: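 Material: modified S. cerevisiae; buffer or medium: CSMM-D glucose medium; doses: one concentration, 10 µM final, 0.25% DMSO; incubation: 48 h compound exposure at 30 °C; detection: optical density at 615 nm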

[3] = doxorubicin toxicity protection in MRP-1 cells – H69AR cells, CellTiter-Glo, duplicate, MRP-1 activator project, pilot screen (AID 807;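 active means viability increase at or above a cutoff of the median across tested compounds plus 3 SD, cut at about 8.5% in these data, passing the limit was not always enough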;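 further: compound pretreatment 18-22 h then 72 h combined with doxorubicin; 0% = doxorubicin alone and 100% = vehicle without doxorubicin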); conditions: H69AR viability with doxorubicin, CellTiter-Glo luminescence; at 10 µM; stronger effect = higher value
[4] = viability of HCT116 without oncogenic beta-catenin – human colon tumor cells, pilot screen (AID 823;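 active means cell viability at or below a set limit in both duplicate runs, the limit being the all-compound median minus 4 SD, cut at about 23% in these data, passing the limit was not always enough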;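 further: 0% = wells killed by 20 µM Hyamine and 100% = untreated DMSO cell wells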); conditions: HCT116 beta-catenin knockout viability, CellTiter-Glo, 60 h; at 10 µM; stronger effect = lower value
[5] = viability of PTEN-null HCT116 cells – cell-based, HCT116 clonal line, CellTiter-Glo, pilot screen (AID 824); conditions: HCT116 PTEN-deleted viability, 60 h, at 10 µM, stronger effect = lower value;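 further: 0% = 20 µM Hyamine control and 100% = vehicle cell control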
[6] = RAM pathway blockade in budding yeast – dse1pr::URA3 reporter, 5-FOA selection, pilot screen (AID 869;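 active means inhibition over a set limit, the all-compound mean plus 3 SD, in both replicate runs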;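 further: 0% = DMSO wells with no growth and 100% = 10 µM 1-NA-PP1 with full growth; RAM network block rescues cells from 5-FOA so hits raise OD615 growth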); conditions: S. cerevisiae dse1pr::URA3 5-FOA growth, OD615, 2 d; at 10 µM; stronger effect = higher value; strain carries analog-sensitive mutant Cbk1 kinase
[7] = RAM signaling pathway blockade in yeast – S. cerevisiae, Pdr1DBD-CYC8 efflux-inhibited sensitized strain, primary screen (AID 1298;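 active means RAM network inhibition above 8.4% in each of two replicates, 3 SD over the compound average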;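 further: 0% = DMSO untreated cells without growth and 100% = 10 µM 1-NA-PP1 full growth; higher means more yeast growth rescued from 5-FOA killing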); conditions: S. cerevisiae cbk1-as DSE1-URA3 strain, 5-FOA growth OD615, 2 d; at 50 µM; stronger effect = higher value

COc1ccc(CC(=O)Nc2c3c(nn2C(C)(C)C)CS(=O)C3)cc1 (stereo unspecified)
inactive: growth inhibition [1] -13.6% | growth inhibition [2] -4.57% | viability increase [3] -0.14% | viability [4] 109% | viability [5] 101% | inhibition [6] 1.24% | RAM network inhibition [7] 0.63%

Cc1ccnc(SCCn2c(N(C)Cc3ccccc3)nc3c2c(=O)n(C)c(=O)n3C)n1
inactive: growth inhibition [1] -15.3% | growth inhibition [2] -13% | viability increase [3] -0.84% | viability [4] 93.3% | viability [5] 88.7% | inhibition [6] -0.475% | RAM network inhibition [7] 5.55%

CS(=O)(=O)c1ccc2nc(NC(=O)c3ccco3)sc2c1
inactive: growth inhibition [1] -16% | growth inhibition [2] -4.42% | viability increase [3] -7.64% | viability [4] 84.9% | viability [5] 81.9% | inhibition [6] 3.1% | RAM network inhibition [7] 4.15%

CC(=O)Nc1nnc(-c2ccc3c(c2)CCCC3)o1
inactive: growth inhibition [1] -12.7% | growth inhibition [2] 3.68% | viability increase [3] -0.69% | viability [4] 95% | viability [5] 88.3% | inhibition [6] 1.36% | RAM network inhibition [7] 4.21%

N=c1oc2ccccc2cc1-c1nc2ccccc2c(=O)[nH]1
inactive: growth inhibition [1] 2.5% | growth inhibition [2] 1.96% | viability increase [3] 2.52% | viability [4] 94.3% | viability [5] 96.3% | inhibition [6] 2% | RAM network inhibition [7] 4.24%

Cc1nc2sc(C(c3ccccc3)N3CCN(C)CC3)c(O)n2n1 (stereo unspecified)
inactive: growth inhibition [1] -3.65% | growth inhibition [2] 8.75% | viability increase [3] 0.48% | viability [4] 100% | viability [5] 103% | inhibition [6] 2.15% | RAM network inhibition [7] 2.45%

COc1cccc(CNC(=O)CCS(=O)(=O)c2cccc3nonc23)c1
inactive: growth inhibition [1] -13.5% | growth inhibition [2] -21.2% | viability increase [3] -3.04% | viability [4] 93.2% | viability [5] 91% | inhibition [6] 1.75% | RAM network inhibition [7] 0.46%

Cc1cc(NC(=O)CSc2nnc(Cc3cccn3C)n2CCc2ccccc2)no1
inactive: growth inhibition [1] 6.44% | growth inhibition [2] 14.2% | viability increase [3] -2.85% | viability [4] 93.2% | viability [5] 89.4% | inhibition [6] 0.955% | RAM network inhibition [7] 7.83%

CCSc1nnc(NC(=O)c2c(-c3ccccc3Cl)noc2C)s1
inactive: growth inhibition [1] 0.595% | growth inhibition [2] 2.59% | viability increase [3] -1.87% | viability [4] 97.8% | viability [5] 88.2% | inhibition [6] 1.04% | RAM network inhibition [7] 8.79%

O=C(CSc1nnc2sc3ccccc3n12)NCc1ccc2c(c1)OCO2
inactive: growth inhibition [1] 1.77% | growth inhibition [2] 20.7% | viability increase [3] -1.52% | viability [4] 104% | viability [5] 101% | inhibition [6] 0.245% | RAM network inhibition [7] 4.54%

CCOc1ccccc1NC(=O)CSc1nnc(Cn2c(=O)sc3ccccc32)n1C
inactive: growth inhibition [1] -8.96% | growth inhibition [2] 9.08% | viability increase [3] -2.73% | viability [4] 91.5% | viability [5] 92% | inhibition [6] 1.48% | RAM network inhibition [7] 2.49%

COc1ccc(-n2nc(C(=O)N3CCC(C#N)CC3)c3c4ccccc4n(C)c3c2=O)cc1
inactive: growth inhibition [1] -14.9% | growth inhibition [2] -27% | viability increase [3] -4.6% | viability [4] 92.2% | viability [5] 88.9% | inhibition [6] 1.95% | RAM network inhibition [7] 7.49%

COc1ccc(CCNC(=O)c2cc3ccccn3n2)c(OC)c1OC
inactive: growth inhibition [1] -3.78% | growth inhibition [2] 7.63% | viability increase [3] -0.02% | viability [4] 112% | viability [5] 106% | inhibition [6] 1.92% | RAM network inhibition [7] -0.2%

COC(=O)C1=COC(C)C2CN3CCc4c([nH]c5ccccc45)C3CC12 (stereo unspecified)
inactive: growth inhibition [1] -14.5% | growth inhibition [2] 1.04% | viability increase [3] -4.71% | viability [4] 77.4% | viability [5] 86% | inhibition [6] 1.6% | RAM network inhibition [7] 7.8%

C=CCn1c(CSc2nc3ccccc3s2)nnc1SCC(=O)OCC
inactive: growth inhibition [1] -1.57% | growth inhibition [2] 27.4% | viability increase [3] -0.04% | viability [4] 97.6% | viability [5] 101% | inhibition [6] -0.335% | RAM network inhibition [7] 9.66%

Cn1c(C(=O)NCc2ccccn2)cc2c(=O)n(C)c3ccccc3c21
inactive: growth inhibition [1] -1.81% | growth inhibition [2] 0.035% | viability increase [3] -4.13% | viability [4] 103% | viability [5] 89.5% | inhibition [6] 0.965% | RAM network inhibition [7] -0.15%

O=C(NCCc1ccccc1)c1ccc(Br)o1
inactive: growth inhibition [1] -7.62% | growth inhibition [2] 1.48% | viability increase [3] 0.4% | viability [4] 104% | viability [5] 103% | inhibition [6] 0.77% | RAM network inhibition [7] 1.44%

O=C(Nc1ccc(N2CCOCC2)c(Cl)c1)C1CCCCC1
inactive: growth inhibition [1] 1.5% | growth inhibition [2] 4.29% | viability increase [3] -2.1% | viability [4] 97.6% | viability [5] 94.8% | inhibition [6] 0.18% | RAM network inhibition [7] 3.22%
